Data as given in PubChem BioAssay AID1217 (Sanford-Burnham Center for Chemical Genomics, 2008).
Among all 190,000 compounds or so, about 1,300 (0.68%) were called active. This is one part of a sample in which actives are shown more often than they occur. A number with no mark means an inactive call.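 Rule for the calls: active = primary screen inhibition at 20 µM above a set limit (cut at about 50% in these data); inactive = the rest.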

Test system: diaphorase (Clostridium kluyveri)
Experiment: diaphorase inhibitors and chemical oxidizers, primary screen, counter-screen for diaphorase-coupled primary assays, biochemical, uHTS, resorufin fluorescence (AID 1217);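 note: plate controls were DMSO with full reaction for no effect and wells lacking NADH for full effect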
Details: diaphorase resazurin-to-resorufin fluorescence, NADH, 16 min; at 20 µM; hits give high values; bacterial (C. kluyveri) enzyme, not human
Procedure, shortened: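 controls = No-NADH positive control and DMSO neutral control | system = Clostridium kluyveri diaphorase enzyme | timing = reaction incubation of 16 min at room temperature | signal = resorufin fluorescence 544/590 nm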

SMILES | inhibition
CN(C)c1ccc(/C=N/Nc2cc(N3CCOCC3)nc(N3CCOCC3)n2)cc1 | 58% (active)
CCOC(=O)C1CCN(C(=O)C2(NC(=O)Nc3cccc(F)c3)CCCCC2)CC1 | -16.4%
Cc1ccc2[nH]c(=O)c(CC=C(Cl)Cl)c(C)c2c1 | 7.7%
COc1cccc(-n2c(=S)[nH]c3c(oc4ccccc43)c2=O)c1 | 71.4% (active)
Cc1[nH]n(-c2ccc(Cl)cc2)c(=O)c1/C=N/n1c(C)nc2ccccc2c1=O | -6.7%
CCN(CC)c1ccc2cc(C(=O)O)c(=O)oc2c1 | 11.2%
O=C(CSc1nnc(-c2cccnc2)n1Cc1ccco1)c1ccc(Cl)c(Cl)c1 | 4%
COc1cccc(OC)c1C(=O)NC(=S)Nc1ccc(N2CCOCC2)c(Cl)c1 | 27.9%
O=C(CN1C(=O)c2cccc3cccc1c23)Nc1ccccc1 | -6.4%
Cc1cc(C)c2c(n1)sc1c(=O)n(-c3ccccc3)c(=O)[nH]c12 | 59.3% (active)
Cc1cccc(NC(=O)CSc2nnc(-c3ccco3)o2)c1 | 9.8%
COc1ccc(Nc2nc(N)nc(CSC(=S)N3CCC(C)CC3)n2)cc1 | 28.1%
N#Cc1c(-c2ccc(F)cc2)cc(C2CC2)nc1SCC(=O)c1cccs1 | 12.8%
Cc1cc(C)n(CC(=O)Nc2ccc([N+](=O)[O-])cc2)n1 | 19.4%
O=C(CCN1CCN(c2ccccc2)CC1)NNC(=S)Nc1ccccc1 | 20.6%
COc1ccc(-c2csc(Nc3ccc(O)cc3)n2)cc1 | -2.2%
Cc1nn(-c2ccccc2)c(C)c1C(=O)OCC(=O)NC(=O)NC1CCCCC1 | 57.3% (active)
COc1ccc(N2CCN(c3ccc([N+](=O)[O-])nc3)CC2)cc1 | -1%
Cc1cccc(OP(=O)(Nc2c(C)n(C)n(-c3ccccc3)c2=O)Oc2cccc(C)c2)c1 | 14.1%
O=C(CSc1ncn[nH]1)Nc1ccnc2ccccc12 | -2.2%
CCOc1ccc(CN2CCN(Cc3ccc(C)o3)CC2CCO)cc1 (stereo unspecified) | -6.4%
